Screening data as filed in PubChem BioAssay.
GRK2 inh = human GRK2 inhibition via aptamer displacement; bead flow cytometry, FAM-aptamer displacement from GRK2; inhibition of aptamer binding, % at 10 µM; 330,000 tested, 0.59% active; AID 488847;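 active means inhibition of aptamer binding above 40%, roughly 3 SD of noise, on plates passing a quality check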;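 further: median bead fluorescence of bound FAM aptamer so fluorescent compounds give negative values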
SUMO1-SIM PPI = alters human SUMO1 binding to SIM partners | SUMO1 binding to a labelled peptide, TR-FRET, 1 h | inhibition, % at 20 µM | 360,000 tested, 0.33% active; in the data active means inhibition above about 37%
Scp-1 inhibitor = inhibitors of human Scp-1 phosphatase. inhibition, % at 20 µM. AID 493091. Q9GZU7. Recombinant Scp1, phosphopeptide, malachite green phosphate absorbance. 340,000 tested, 0.88% active;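 active means inhibition above about 50% at 20 µM, limit read from the data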;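 further: plate controls were DMSO wells with enzyme for no effect and wells lacking enzyme for full effect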
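System: truncated SCP-1 phosphatase (76-261aa); medium: Tris acetate buffer pH 5.5 with MgCl2 and Tween-20; incubation: 45 min room-temperature reaction, 5 min colour, 30 min stabiliser; compound: single 20 µM dose, 1% DMSO; reagent: Phosphorylated 17-residue peptide substrate; read-out: % inhibition at 20 µM; technique: colorimetric free-phosphate detection, absorbance 630 nm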
DNMT1 inh = blocks human DNA methyltransferase DNMT1; inhibition (reported as % activation of signal), % at 10 µM; 360,000 tested, 0.83% active; P26358; DNMT1 molecular beacon, Hinp1I cleavage, fluorescence; in the data active means inhibition above about 50%
Target sequence (P26358 504-1616 limits assumed): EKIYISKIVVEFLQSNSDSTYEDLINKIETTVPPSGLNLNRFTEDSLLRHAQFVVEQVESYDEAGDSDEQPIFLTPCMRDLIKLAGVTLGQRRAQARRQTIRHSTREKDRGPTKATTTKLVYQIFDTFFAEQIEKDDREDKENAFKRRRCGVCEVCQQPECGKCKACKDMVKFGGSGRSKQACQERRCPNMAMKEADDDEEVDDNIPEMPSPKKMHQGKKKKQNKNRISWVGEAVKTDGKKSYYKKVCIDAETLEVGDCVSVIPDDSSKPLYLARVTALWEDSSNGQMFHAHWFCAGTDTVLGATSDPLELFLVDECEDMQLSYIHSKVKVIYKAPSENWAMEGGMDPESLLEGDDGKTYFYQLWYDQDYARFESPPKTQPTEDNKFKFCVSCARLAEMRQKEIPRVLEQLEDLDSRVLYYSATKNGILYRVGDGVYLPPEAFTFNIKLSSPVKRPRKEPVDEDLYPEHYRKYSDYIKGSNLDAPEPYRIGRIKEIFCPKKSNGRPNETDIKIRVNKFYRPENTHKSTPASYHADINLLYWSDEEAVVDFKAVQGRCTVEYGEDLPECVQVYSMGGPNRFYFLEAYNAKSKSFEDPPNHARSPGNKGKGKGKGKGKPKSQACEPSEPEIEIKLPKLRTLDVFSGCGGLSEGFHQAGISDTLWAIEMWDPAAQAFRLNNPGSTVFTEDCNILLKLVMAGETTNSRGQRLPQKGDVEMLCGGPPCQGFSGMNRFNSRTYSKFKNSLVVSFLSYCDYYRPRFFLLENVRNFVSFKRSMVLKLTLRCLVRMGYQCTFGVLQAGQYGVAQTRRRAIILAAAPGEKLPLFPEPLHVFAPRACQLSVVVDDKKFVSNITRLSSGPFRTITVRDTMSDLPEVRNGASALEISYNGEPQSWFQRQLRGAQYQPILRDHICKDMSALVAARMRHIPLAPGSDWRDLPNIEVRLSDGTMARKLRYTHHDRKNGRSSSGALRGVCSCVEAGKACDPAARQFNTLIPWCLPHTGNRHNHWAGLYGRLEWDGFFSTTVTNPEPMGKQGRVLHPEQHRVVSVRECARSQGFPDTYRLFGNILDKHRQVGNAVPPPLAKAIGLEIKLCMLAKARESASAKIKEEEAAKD
STEP block = inhibitors of human striatal-enriched phosphatase STEP. recombinant STEP, OMFP fluorogenic substrate, fluorescence. inhibition, % at 20 µM. 360,000 tested, 0.25% active;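 active means inhibition at 20 µM, scaled per plate between control wells, above about 37%, limit read from the data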;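 further: 0% = DMSO with enzyme and substrate and 100% = substrate only without enzyme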
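Test system: STEP tyrosine phosphatase / Reagent: OMFP at 25 µM / Doses: 20 µM, 1% DMSO / Read-out: percent inhibition scaled to no-enzyme and uninhibited-enzyme controls, plate-pattern corrected / Detection: FITC-channel fluorescence of OMFP product / Medium: Bis-Tris buffer pH 6.0, 2.5 mM DTT, 0.005% Tween 20 / Schedule: 20 min at room temperature, dark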
LMPTP inh = blocks human LMPTP phosphatase. 360,000 tested, 0.22% active. recombinant LMPTP-A, OMFP fluorogenic substrate, fluorescence intensity. inhibition, % at 20 µM. P24666;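 active means compounds that cut the enzyme signal by at least half of the control window in the single-dose screen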;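 further: plate controls were DMSO wells with enzyme plus substrate for no effect and substrate without enzyme for full effect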
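Test system – LMPTP-A phosphatase enzyme · Quantity – 0.625 nM LMPTP-A final · Reagent – OMFP substrate, 400 µM final · Dosing – one test concentration per compound, 20 µM, with 3% DMSO overall · Timing – 50 min enzyme reaction at room temperature, protected from light · Detection – fluorescence intensity · Controls – substrate-only low control, DMSO enzyme-plus-substrate high control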
Scp1 confirm = confirmation of human Scp-1 phosphatase inhibitors | shares compounds with Scp-1 inhibitor | recombinant SCP-1 catalytic domain, phosphate release, malachite green absorbance | inhibition, % at 20 µM | 2,500 tested, 61% active | AID 540281;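 further: plate controls were DMSO with enzyme for no effect and buffer wells lacking enzyme for full effect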
Scp-1 MG ctr = counter-screen for Scp-1 inhibitors: colorimetric interference | AID 540313 | shares compounds with Scp-1 inhibitor | Colorimetric interference counterscreen, malachite green absorbance 630 nm | apparent inhibition (interference), % at 20 µM | 2,500 tested, under 10 active;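 further: compounds added after enzyme reaction finished so only phosphate colour detection is probed; plate controls were DMSO wells with completed Scp-1 reaction for no effect and substrate wells lacking enzyme for full effect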
Scp1 DSF = binds human Scp-1, shifting its melting temperature | shares compounds with Scp-1 inhibitor | 1,500 tested, 25% active | thermal shift relative to vanadate control, % at 40 µM | Recombinant SCP1, Sypro Orange thermal shift Tm | AID 540329;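 active means substances whose mean melting-temperature shift, as a percentage of the reference inhibitor's shift, reaches about 5.3%, limit read from the data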;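 further: 0% = Tm of DMSO wells and 100% = Tm with sodium orthovanadate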
An asterisk follows results filed as active. Shown are actives, neighbours in structure and some others; about 2.1% of the full set was active somewhere.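 How the source made its calls, unless noted: active means inhibition of at least 30% at 20 µM; inactive means the rest.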

Results for COc1ccc(/C=N/NC(=O)c2cccc(NC(=O)c3ccc(Cl)cc3)c2)c(OC)c1 ?
GRK2 inh: 0; SUMO1-SIM PPI: 14; Scp-1 inhibitor: 83*; DNMT1 inh: 15; STEP block: 4; LMPTP inh: 2; Scp1 confirm: 66*; Scp-1 MG ctr: -15; Scp1 DSF: -15

How did NS(=O)(=O)c1ccc(CCNC(=O)Cc2ccc(S(=O)(=O)N3CCCC3)s2)cc1 do in these assays?
GRK2 inh: 3; SUMO1-SIM PPI: -1; Scp-1 inhibitor: 76*; DNMT1 inh: 10; STEP block: 6; LMPTP inh: 4; Scp1 confirm: 74*; Scp-1 MG ctr: -14; Scp1 DSF: 0

How did COc1cc2cnc(-c3ccccc3)c(-c3cc(OC)c(OC)c(OC)c3)c2cc1OC do in these assays?
GRK2 inh: 0; SUMO1-SIM PPI: 2; Scp-1 inhibitor: 61*; DNMT1 inh: 3; STEP block: -1; LMPTP inh: 0; Scp1 confirm: 37*; Scp-1 MG ctr: 0; Scp1 DSF: -8

What do the screens show for `CCOc1ccc(-n2ccc(=O)c(C(=O)Nc3ccc(S(=O)(=O)Nc4nccs4)cc3)n2)cc1`?
GRK2 inh: 0; SUMO1-SIM PPI: -6; Scp-1 inhibitor: 6; DNMT1 inh: -1; STEP block: -1; LMPTP inh: 9

Results for O=S1(=O)CC(N2CCN(Cc3ccccc3F)CC2)CN1Cc1cn(Cc2cccc(Cl)c2)nn1 (stereo not given) ?
SUMO1-SIM PPI: 0; LMPTP inh: -1

How did CC(=O)Nc1nonc1-c1nc2ccccc2n1Cc1ccccc1 do in these assays?
GRK2 inh: 2; SUMO1-SIM PPI: 3; Scp-1 inhibitor: 3; DNMT1 inh: -4; STEP block: 0; LMPTP inh: 0

How did Nn1cnc2cc3ccccc3cc2c1=O do in these assays?
GRK2 inh: 1; SUMO1-SIM PPI: -27; Scp-1 inhibitor: -3; DNMT1 inh: -3; STEP block: 4; LMPTP inh: 0

Results for CCc1ccc(N2CC(C(=O)N3CCN(S(=O)(=O)c4cccc(F)c4)CC3)CC2=O)cc1 (stereo not given) ?
SUMO1-SIM PPI: -16; DNMT1 inh: -2; STEP block: 0; LMPTP inh: -10

Results for Cc1ccn2c(=O)nc(SCC(=O)NCc3ccco3)nc2c1 ?
GRK2 inh: 9; SUMO1-SIM PPI: 11; Scp-1 inhibitor: 72*; DNMT1 inh: 11; STEP block: 1; LMPTP inh: 1; Scp1 confirm: 35*; Scp-1 MG ctr: -11; Scp1 DSF: -16

How did O=C(CSc1nnc(-c2ccc(S(=O)(=O)N3CCCC3)cc2)o1)NCc1ccco1 do in these assays?
GRK2 inh: 3; SUMO1-SIM PPI: 3; Scp-1 inhibitor: 62*; DNMT1 inh: 10; STEP block: -2; LMPTP inh: 1; Scp1 confirm: 43*; Scp-1 MG ctr: -17; Scp1 DSF: -6

Results for CN(Cc1ccccc1)C(=O)c1[nH]cnc1C(=O)Nc1ccc(Br)cc1F ?
SUMO1-SIM PPI: -1; DNMT1 inh: 1; STEP block: 0; LMPTP inh: 0

Results for CC(=O)Nc1ccc(S(=O)(=O)NCCC(=O)OCC(=O)N2CCN(C(=O)c3ccco3)CC2)cc1 ?
GRK2 inh: 8; SUMO1-SIM PPI: 3; Scp-1 inhibitor: 77*; DNMT1 inh: 12; STEP block: 0; LMPTP inh: -2; Scp1 confirm: 66*; Scp-1 MG ctr: -17; Scp1 DSF: 5.9*

What do the screens show for `CCOc1ccccc1NC(=O)C1=C(C)NC(=S)NC1c1cccs1` (stereo not given)?
GRK2 inh: 5; SUMO1-SIM PPI: 0; Scp-1 inhibitor: 64*; DNMT1 inh: 3; STEP block: 0; LMPTP inh: -2; Scp1 confirm: -10; Scp-1 MG ctr: -11

How did COc1ccc(S(=O)(=O)N2CCCC2)cc1OC do in these assays?
GRK2 inh: 1; SUMO1-SIM PPI: 0; Scp-1 inhibitor: 0; DNMT1 inh: 1; STEP block: 1; LMPTP inh: 0

How did O=C(CSc1nnc(Nc2ccccc2)s1)NC1CCS(=O)(=O)C1 (stereo not given) do in these assays?
GRK2 inh: 0; SUMO1-SIM PPI: -3; Scp-1 inhibitor: 2; DNMT1 inh: 0; STEP block: 2; LMPTP inh: -1

What do the screens show for `Cc1csc(=O)n1CC(=O)Nc1ccc(Cl)c(Cl)c1`?
GRK2 inh: 0; SUMO1-SIM PPI: -6; Scp-1 inhibitor: -8; DNMT1 inh: -8; STEP block: -5; LMPTP inh: 2

How did C=CCn1c(Cn2c(-c3cnccn3)nc3ccccc32)nc2ccccc21 do in these assays?
SUMO1-SIM PPI: -3; LMPTP inh: 1

Results for CCC(C)C1Nc2ccc(C(=O)NCc3ccc4c(c3)OCO4)cc2NC1=O (stereo not given) ?
GRK2 inh: 0; SUMO1-SIM PPI: -9; Scp-1 inhibitor: -6; DNMT1 inh: 0; STEP block: 0; LMPTP inh: 0; Scp1 confirm: -4; Scp-1 MG ctr: -5

Results for C[n+]1ccc(C(=O)Nc2ccccc2Cl)cc1 ?
GRK2 inh: 1; SUMO1-SIM PPI: -10; Scp-1 inhibitor: 98*; DNMT1 inh: 3; STEP block: -3; LMPTP inh: -1; Scp1 confirm: 90*; Scp-1 MG ctr: -14; Scp1 DSF: -13

Results for Brc1cccc(-c2nc3ccc(Br)cn3c2Cc2ccccc2)c1 ?
SUMO1-SIM PPI: -3; DNMT1 inh: 34; STEP block: 3; LMPTP inh: 3

Results for O=C(C(=O)N1CCN(C/C=C/c2ccccc2)CC1)c1ccccc1 ?
SUMO1-SIM PPI: 1; LMPTP inh: -1

How did O=C(NCc1ccncc1)C1COc2ccccc2O1 (stereo not given) do in these assays?
GRK2 inh: 0; SUMO1-SIM PPI: -1; Scp-1 inhibitor: 1; DNMT1 inh: 5; STEP block: 1; LMPTP inh: -1
